Source: ChEMBL document CHEMBL3352261, “Discovery of inhibitors of the mitotic kinase TTK based on N-(3-(3-sulfamoylphenyl)-1H-indazol-5-yl)-acetamides and carboxamides” (Bioorg Med Chem, 2014)
Activity calls are given as the source filed them. No cut-off for these calls is given here.

What was measured:
[1] = tested on: Mus musculus; experiment: Toxicity in SCID mouse assessed as body weight loss at 15 mg/kg, ip qd for 5 days; type: organism-based; set-up: dose 15 mg/kg, route intraperitoneal; settings: in vivo, 120 h
In short: (§1)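 Mice bore HCT116 tumour xenografts. Arms were dosed IP at 12.5 or 25 mg/kg QD, or at 12.5 mg/kg BID. The reference arm received 5-fluorouracil IP at 15 mg/kg daily. Tumour volume was compared with a negative control group to give percent tumour growth inhibition. Body weight was monitored in all arms.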

[2] = Antitumor activity against human HCT116 cells xenografted in SCID mouse assessed as tumor growth inhibition at 12.5 mg/kg, ip bid for 18 days; type: functional; settings: HCT-116, ip, 432 h, route intraperitoneal, read-out: TGI; in short: as §1
[3] = Cmax in SCID mouse at 25 mg/kg, po; type: ADME, organism-based; set-up: dose 25 mg/kg, route oral; settings: in vivo
In short: (§2)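 Mice were dosed at 25 mg/kg by the IP or the PO route. Drug levels were measured in plasma, and Cmax (µg/mL) and AUC (µg h/mL) were derived for each route.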

[4] = Antitumor activity against human HCT116 cells xenografted in SCID mouse assessed as tumor growth inhibition at 12.5 mg/kg, ip qd for 18 days; type: functional; settings: HCT-116, ip, 432 h, route intraperitoneal, read-out: TGI; in short: as §1
[5] = tested on: Mus musculus; experiment: Toxicity in SCID mouse assessed as mortality at 25 mg/kg, ip bid for 18 days; type: organism-based; set-up: dose 25 mg/kg, route intraperitoneal; settings: in vivo, 432 h
[6] = Antitumor activity against human HCT116 cells xenografted in SCID mouse assessed as tumor growth inhibition at 25 mg/kg, ip qd for 18 days; type: functional; settings: HCT-116, ip, 432 h, route intraperitoneal, read-out: TGI; in short: as §1
[7] = tested on: Mus musculus; experiment: Toxicity in SCID mouse assessed as body weight loss at 12.5 mg/kg, ip bid for 18 days; type: organism-based; set-up: dose 12.5 mg/kg, route intraperitoneal; settings: in vivo, 432 h; in short: as §1
[8] = Cmax in SCID mouse at 25 mg/kg, ip; type: ADME, organism-based; set-up: dose 25 mg/kg, route intraperitoneal; settings: in vivo; in short: as §2
[9] = AUC in SCID mouse at 25 mg/kg, po; type: ADME, organism-based; set-up: dose 25 mg/kg, route oral; settings: plasma; in short: as §2
[10] = molecular target: T1, Cytochrome P450 3A4 (Homo sapiens, UniProt P08684); experiment: Inhibition of CYP3A4 in supersomes (unknown origin) using 7-benzyloxy-4-trifluoromethylcoumarin as substrate after 30 mins; type: ADME
T1 sequence (P08684 whole entry): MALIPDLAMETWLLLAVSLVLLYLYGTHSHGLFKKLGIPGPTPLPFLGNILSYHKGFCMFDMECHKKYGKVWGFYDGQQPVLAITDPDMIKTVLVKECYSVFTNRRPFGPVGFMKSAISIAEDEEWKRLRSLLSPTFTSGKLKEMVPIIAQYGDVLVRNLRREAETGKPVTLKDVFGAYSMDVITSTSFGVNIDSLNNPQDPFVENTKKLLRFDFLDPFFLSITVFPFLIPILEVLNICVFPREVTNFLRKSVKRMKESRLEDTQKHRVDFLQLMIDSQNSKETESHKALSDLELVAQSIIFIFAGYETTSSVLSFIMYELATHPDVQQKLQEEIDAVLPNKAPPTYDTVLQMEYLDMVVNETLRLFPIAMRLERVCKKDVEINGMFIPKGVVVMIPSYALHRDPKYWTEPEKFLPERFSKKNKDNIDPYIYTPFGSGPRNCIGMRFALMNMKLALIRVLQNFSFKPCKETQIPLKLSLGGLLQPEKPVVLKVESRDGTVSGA

[11] = Cell cycle arrest in human HCT116 cells assessed as accumulation at sub-G1 phase at 1 uM after 2 days by flow cytometry; type: functional, cell-based; settings: HCT-116
[12] = tested on: HCT-116; experiment: Antitumor activity against human HCT116 cells xenografted in SCID mouse assessed as tumor growth inhibition administered ip qd for 18 days; type: functional, organism-based; in short: as §1
[13] = Permeability of the compound at pH 7.4 by PAMPA; type: ADME; settings: read-out: permeability
[14] = molecular target: T1, Cytochrome P450 3A4; experiment: Inhibition of CYP3A4 in supersomes (unknown origin) using Dibenzylfluorescein as substrate after 10 mins; type: ADME
[15] = AUC in SCID mouse at 25 mg/kg, ip; type: ADME, organism-based; set-up: dose 25 mg/kg, route intraperitoneal; settings: plasma; in short: as §2
[16] = molecular target: T2, Cytochrome P450 1A2 (Homo sapiens, UniProt P05177); experiment: Inhibition of CYP1A2 in supersomes (unknown origin) using CEC as substrate after 30 mins; type: ADME
T2 sequence (P05177 whole entry): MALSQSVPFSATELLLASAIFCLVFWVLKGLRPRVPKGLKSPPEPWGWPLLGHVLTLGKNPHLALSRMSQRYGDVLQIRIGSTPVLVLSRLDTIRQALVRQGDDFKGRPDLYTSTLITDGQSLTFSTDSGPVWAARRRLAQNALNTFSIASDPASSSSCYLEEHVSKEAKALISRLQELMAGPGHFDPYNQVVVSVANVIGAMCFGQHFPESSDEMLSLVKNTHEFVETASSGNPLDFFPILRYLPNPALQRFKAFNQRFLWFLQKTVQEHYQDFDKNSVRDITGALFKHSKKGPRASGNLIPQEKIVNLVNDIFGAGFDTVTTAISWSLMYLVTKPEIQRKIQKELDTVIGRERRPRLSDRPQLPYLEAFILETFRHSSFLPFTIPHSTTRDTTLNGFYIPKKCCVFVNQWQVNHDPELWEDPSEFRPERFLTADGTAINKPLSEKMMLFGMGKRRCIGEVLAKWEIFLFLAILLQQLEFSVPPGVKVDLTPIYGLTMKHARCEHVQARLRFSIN

[17] = tested on: Mus musculus; experiment: Toxicity in SCID mouse assessed as body weight loss at 12.5 mg/kg, ip qd for 18 days; type: organism-based; set-up: dose 12.5 mg/kg, route intraperitoneal; settings: in vivo, 432 h; in short: as §1
[18] = molecular target: Serine/threonine-protein kinase PLK3 (Homo sapiens, UniProt Q9H4B4); experiment: Inhibition of PLK3 (unknown origin) by FRET-based homogenous assay
Serine/threonine-protein kinase PLK3, sequence (Q9H4B4 whole entry): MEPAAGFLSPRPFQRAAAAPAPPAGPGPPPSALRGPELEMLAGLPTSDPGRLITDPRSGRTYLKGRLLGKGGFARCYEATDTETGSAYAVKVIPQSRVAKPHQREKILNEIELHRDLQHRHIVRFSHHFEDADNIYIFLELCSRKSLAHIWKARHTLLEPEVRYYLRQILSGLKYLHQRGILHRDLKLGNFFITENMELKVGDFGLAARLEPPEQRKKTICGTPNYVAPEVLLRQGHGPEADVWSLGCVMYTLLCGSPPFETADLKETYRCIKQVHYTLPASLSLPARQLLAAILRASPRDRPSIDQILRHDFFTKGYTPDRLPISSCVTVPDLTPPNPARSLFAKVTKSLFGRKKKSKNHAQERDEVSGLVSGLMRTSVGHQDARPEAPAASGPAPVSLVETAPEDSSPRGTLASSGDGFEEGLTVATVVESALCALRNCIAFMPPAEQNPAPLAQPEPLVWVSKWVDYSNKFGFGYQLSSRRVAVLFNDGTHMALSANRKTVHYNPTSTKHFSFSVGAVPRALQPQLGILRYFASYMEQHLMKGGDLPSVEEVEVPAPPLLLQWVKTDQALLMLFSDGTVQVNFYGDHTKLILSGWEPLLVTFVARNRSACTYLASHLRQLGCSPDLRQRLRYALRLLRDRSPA

[19] = molecular target: Serine/threonine-protein kinase PLK2 (Homo sapiens, UniProt Q9NYY3); experiment: Inhibition of PLK2 (unknown origin) by FRET-based homogenous assay
Serine/threonine-protein kinase PLK2, sequence (Q9NYY3 whole entry): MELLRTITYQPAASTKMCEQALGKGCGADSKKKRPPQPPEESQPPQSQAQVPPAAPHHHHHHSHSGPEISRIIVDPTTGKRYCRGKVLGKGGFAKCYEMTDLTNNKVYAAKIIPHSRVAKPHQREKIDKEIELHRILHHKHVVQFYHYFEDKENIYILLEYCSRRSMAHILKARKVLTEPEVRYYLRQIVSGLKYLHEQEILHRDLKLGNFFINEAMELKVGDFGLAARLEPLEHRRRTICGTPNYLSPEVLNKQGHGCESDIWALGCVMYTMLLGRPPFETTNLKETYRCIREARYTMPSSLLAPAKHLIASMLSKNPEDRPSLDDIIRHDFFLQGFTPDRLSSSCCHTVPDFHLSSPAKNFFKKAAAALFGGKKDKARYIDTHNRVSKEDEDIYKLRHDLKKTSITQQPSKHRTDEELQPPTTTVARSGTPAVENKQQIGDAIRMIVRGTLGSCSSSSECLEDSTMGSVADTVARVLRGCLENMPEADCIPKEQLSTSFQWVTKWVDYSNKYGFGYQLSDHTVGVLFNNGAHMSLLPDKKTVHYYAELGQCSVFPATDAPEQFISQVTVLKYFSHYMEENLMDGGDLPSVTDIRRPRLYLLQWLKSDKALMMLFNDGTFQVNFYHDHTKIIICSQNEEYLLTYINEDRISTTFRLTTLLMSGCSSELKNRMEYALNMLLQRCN

SMILES | Activity [1] | inhibition in vivo at 12.5 mg/kg [2] | Cmax [3] | inhibition in vivo at 12.5 mg/kg [4] | Activity [5] | inhibition in vivo at 25 mg/kg [6] | Activity [7] | Cmax [8] | AUC [9] | IC50 [10] | Activity [11] | TGI [12] | Papp [13] | IC50 [14] | AUC [15] | IC50 [16] | Activity [17] | IC50 [18] | IC50 [19]
CCc1ccccc1C(C(=O)Nc1ccc2[nH]nc(-c3cccc(S(N)(=O)=O)c3)c2c1)N(C)C (racemic) | Non-toxic | 46% | 0.13 µg/mL | 10% | Toxic | 66% | Non-toxic | 4.8 µg/mL | 0.14 µg·h/mL | 0.7 µM | Active | Dose-dependent effect | 190 nm/s | 2.9 µM | 3 µg·h/mL | > 10 µM | Non-toxic |  | 
NS(=O)(=O)c1cccc(-c2n[nH]c3ccc(NC(=O)C(c4ccsc4)N4CCCC4)cc23)c1 (racemic) |  |  |  |  |  |  |  |  |  | 4 µM | Active |  | 42 nm/s | > 1 µM |  | > 10 µM |  | > 50 µM | 10 µM
